{
  "source": "ChEMBL document CHEMBL3797115",
  "about": "“Design and synthesis of peptide conjugates of phosphoramide mustard as prodrugs activated by prostate-specific antigen” (Bioorg Med Chem, 2016)",
  "key": {"[1]": {"biological_target": "T1, Prostate-specific antigen (Homo sapiens, UniProt P07288)", "T1 sequence (P07288 whole entry)": "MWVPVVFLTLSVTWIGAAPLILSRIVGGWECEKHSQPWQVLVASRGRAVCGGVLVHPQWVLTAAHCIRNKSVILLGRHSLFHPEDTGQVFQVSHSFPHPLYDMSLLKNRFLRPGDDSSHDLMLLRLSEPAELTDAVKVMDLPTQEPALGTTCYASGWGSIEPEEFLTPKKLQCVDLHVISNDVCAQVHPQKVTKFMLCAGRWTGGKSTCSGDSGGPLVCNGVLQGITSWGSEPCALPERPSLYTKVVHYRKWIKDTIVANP", "assay": "Prodrug activation assessed as prostate specific antigen (unknown origin)-mediated drug metabolism in Tris/HCl buffer pH 8 at 100 uM measured as half life by HPLC analysis", "type": "ADME", "conditions": "pH 8, 100 µM", "in_short": "(§1)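 Purified PSA with substrate at 1:100 enzyme/substrate molar ratio, 37 °C, Tris/HCl pH 8.0 with 10 mM CaCl2 and 0.1% Tween-20. Substrate stocks 10 mM in DMSO. Aliquots taken at intervals, quenched with 20% acetonitrile, frozen, then analysed by HPLC for substrate loss. Cleavage site after Gln confirmed by LC/MS.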"}, "[2]": {"assay": "Antiproliferative activity against human DU145 cells after 72 hrs by MTT assay", "type": "functional, cell-based", "conditions": "DU-145, 72 h", "in_short": "(§2)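 LNCaP (PSA-producing) and DU145 (non-PSA) cells grown in RPMI 1640 with 10% FBS; 7500 LNCaP or 500 DU145 cells/well, grown 48 h. Medium then switched to serum-free RPMI with 2% TCM, no phenol red. Conjugates 0.01–100 µM for 72 h; medium alone as negative control. MTT 4 h at 37 °C, read at 570 nm; IC50 interpolated from percent of control growth.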"}, "LNCaP": {"test_system": "LNCaP", "assay": "Antiproliferative activity against human LNCAP cells expressing prostate specific antigen after 72 hrs by MTT assay", "type": "functional, cell-based", "in_short": "as §2"}, "[3]": {"biological_target": "T1, Prostate-specific antigen", "assay": "Prodrug activation assessed as prostate specific antigen (unknown origin)-mediated drug metabolism in Tris/HCl buffer pH 8 at 0.16 mM by HPLC analysis", "type": "ADME", "conditions": "pH 8, 160 µM, TDE = time-dependent effect", "in_short": "as §1"}, "[4]": {"assay": "Half life in Tris buffer pH 8 at 100 uM by HPLC analysis", "type": "ADME", "in_short": "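Conjugate at 100 µM incubated at 37 °C in 50 mM Tris/HCl pH 8.0 with 10 mM CaCl2 and 0.1% Tween-20, without enzyme. Loss of conjugate followed over time by HPLC to give half-life.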"}, "[5]": {"biological_target": "T1, Prostate-specific antigen", "assay": "Prodrug activation assessed as prostate specific antigen (unknown origin)-mediated drug metabolism in Tris/HCl buffer at pH 8 measured after 2 hrs by HPLC analysis", "type": "ADME", "conditions": "pH 8, 2 h", "in_short": "as §1"}},
  "note": "Starred links: 1 amine or outer side, 2 acyl side, 3 side chain; linkers in the order of their positions; H or OH if unused. Non-standard residues stand in square brackets, D forms with d. Residues, ends and D or L forms follow the SMILES beside them. *: point of attachment. X1 = NP(=O)(OCc1c(F)c(F)c(N*)c(F)c1F)N(CCCl)CCCl; X3 = NP(=O)(OCc1c(F)cc(N*)cc1F)N(CCCl)CCCl; X2 = NP(=O)(OCc1ccc(N*)c(F)c1)N(CCCl)CCCl; X5 = NP(=O)(OCc1ccc(N*)cc1F)N(CCCl)CCCl; X4 = NP(=O)(OCc1ccc(N*)cc1)N(CCCl)CCCl; Glutaryl = O=C(CCCC(=O)[*:2])[*:1]; Hyp = O=C(O)[C@@H]1C[C@@H](O)CN1; Chg = N[C@H](C(=O)O)C1CCCCC1",
  "data": [
    {"smiles": "C[C@H](NC(=O)[C@@H]1C[C@@H](O)CN1C(=O)CCCC(=O)O)C(=O)N[C@@H](CO)C(=O)N[C@H](C(=O)N[C@@H](CCC(N)=O)C(=O)Nc1c(F)c(F)c(COP(N)(=O)N(CCCl)CCCl)c(F)c1F)C1CCCCC1", "note": "(some centres undefined) (Glutaryl-[Hyp]AS[Chg]Q-X1)", "values": [
      {"measurement": "t1/2", "setting": "[1]", "value": 1.1, "unit": "h"},
      {"measurement": "IC50", "setting": "[2]", "value": "> 100", "unit": "µM"},
      {"measurement": "IC50", "setting": "LNCaP", "value": "> 100", "unit": "µM"},
      {"measurement": "Drug metabolism", "setting": "[3]", "value": "tde"},
      {"measurement": "half-life at 100 µM", "setting": "[4]", "value": 178, "unit": "h"}
    ]},
    {"smiles": "C[C@H](NC(=O)[C@@H]1C[C@@H](O)CN1C(=O)CCCC(=O)O)C(=O)N[C@@H](CO)C(=O)N[C@H](C(=O)N[C@@H](CCC(N)=O)C(=O)Nc1ccc(COP(N)(=O)N(CCCl)CCCl)cc1F)C1CCCCC1", "note": "(some centres undefined) (Glutaryl-[Hyp]AS[Chg]Q-X2)", "values": [
      {"measurement": "t1/2", "setting": "[1]", "value": 0.65, "unit": "h"},
      {"measurement": "IC50", "setting": "[2]", "value": "> 100", "unit": "µM"},
      {"measurement": "IC50", "setting": "LNCaP", "value": 29, "unit": "µM"},
      {"measurement": "Drug metabolism", "setting": "[3]", "value": "tde"},
      {"measurement": "half-life at 100 µM", "setting": "[4]", "value": 465, "unit": "h"}
    ]},
    {"smiles": "C[C@H](NC(=O)[C@@H]1C[C@@H](O)CN1C(=O)CCCC(=O)O)C(=O)N[C@@H](CO)C(=O)N[C@H](C(=O)N[C@@H](CCC(N)=O)C(=O)Nc1cc(F)c(COP(N)(=O)N(CCCl)CCCl)c(F)c1)C1CCCCC1", "note": "(some centres undefined) (Glutaryl-[Hyp]AS[Chg]Q-X3)", "values": [
      {"measurement": "t1/2", "setting": "[1]", "value": 1.7, "unit": "h"},
      {"measurement": "IC50", "setting": "[2]", "value": "> 100", "unit": "µM"},
      {"measurement": "IC50", "setting": "LNCaP", "value": 20, "unit": "µM"},
      {"measurement": "Drug metabolism", "setting": "[3]", "value": "tde"},
      {"measurement": "half-life at 100 µM", "setting": "[4]", "value": 131, "unit": "h"}
    ]},
    {"smiles": "C[C@H](NC(=O)[C@@H]1C[C@@H](O)CN1C(=O)CCCC(=O)O)C(=O)N[C@@H](CO)C(=O)N[C@H](C(=O)N[C@@H](CCC(N)=O)C(=O)Nc1ccc(COP(N)(=O)N(CCCl)CCCl)cc1)C1CCCCC1", "note": "(some centres undefined) (Glutaryl-[Hyp]AS[Chg]Q-X4)", "values": [
      {"measurement": "t1/2", "setting": "[1]", "value": 2.1, "unit": "h"},
      {"measurement": "IC50", "setting": "[2]", "value": 35, "unit": "µM"},
      {"measurement": "IC50", "setting": "LNCaP", "value": 11, "unit": "µM"},
      {"measurement": "Drug metabolism", "setting": "[3]", "value": "tde"},
      {"measurement": "half-life at 100 µM", "setting": "[4]", "value": 46, "unit": "h"}
    ]},
    {"smiles": "C[C@H](NC(=O)[C@@H]1C[C@@H](O)CN1C(=O)CCCC(=O)O)C(=O)N[C@@H](CO)C(=O)N[C@H](C(=O)N[C@@H](CCC(N)=O)C(=O)Nc1ccc(COP(N)(=O)N(CCCl)CCCl)c(F)c1)C1CCCCC1", "note": "(some centres undefined) (Glutaryl-[Hyp]AS[Chg]Q-X5)", "values": [
      {"measurement": "t1/2", "setting": "[1]", "value": 0.93, "unit": "h"},
      {"measurement": "IC50", "setting": "[2]", "value": "> 100", "unit": "µM"},
      {"measurement": "IC50", "setting": "LNCaP", "value": 5.3, "unit": "µM"},
      {"measurement": "Drug metabolism", "setting": "[3]", "value": "tde"},
      {"measurement": "half-life at 100 µM", "setting": "[4]", "value": 105, "unit": "h"}
    ]},
    {"smiles": "COc1cccc2c1C(=O)c1c(O)c3c(c(O)c1C2=O)C[C@](O)(C(=O)CO)C[C@H]3O[C@@H]1C[C@@H](NC(=O)[C@@H](CC(C)C)NC(=O)[C@@H](CO)NC(=O)[C@@H](CCC(N)=O)NC(=O)[C@H](NC(=O)[C@@H](CO)NC(=O)[C@@H](C)NC(=O)[C@@H]2C[C@@H](O)CN2C(=O)CCCC(=O)O)C2CCCCC2)[C@@H](O)[C@@H](C)O1", "note": "(stereo in doubt)", "values": [
      {"measurement": "t1/2", "setting": "[1]", "value": 0.6, "unit": "h"},
      {"measurement": "IC50", "setting": "[2]", "value": "> 100", "unit": "µM"},
      {"measurement": "Drug metabolism", "setting": "[5]", "value": "metabolite_detected"},
      {"measurement": "IC50", "setting": "LNCaP", "value": 1.1, "unit": "µM"}
    ]}
  ]
}
